SMILES strings stand for the structures. Activity calls are given as the source filed them. The calls are words filed in the database; no cut-off is given here.

Assay type in all cases: cell-based
The target in series [1] is Nuclear receptor subfamily 4 group A member 2 (Homo sapiens) (UniProt P43354). The series is described as follows: Modulation of full length human Nurr1 expressed in HEK293T cells co-transfected with RXRalpha and luciferase reporter plasmid harboring NBRE response element assessed as decrease in luciferase activity at 1.95 to 125 uM incubated for 18 hrs by luciferase reporter gene assay. Conditions: filed as modulator, dose 1.95-125 µM. Put shortly: (§1)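 Full-length Nurr1 plasmid, alone (2 μg) or 1 μg plus full-length RXRα (1 μg), cotransfected with 3xNBRE- or 3xNurRE-luciferase reporter (6 μg) using Lipofectamine 2000, 18 h. Cells replated at 10,000/well for 4 h. Four ligand concentrations, or vehicle (water, ethanol or DMSO), added in quadruplicate for 18 h. Luciferase read. Fold change vs vehicle, mean ± s.e.m., one-way ANOVA vs vehicle.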
Chain of Nuclear receptor subfamily 4 group A member 2 (Homo sapiens) (P43354 whole entry): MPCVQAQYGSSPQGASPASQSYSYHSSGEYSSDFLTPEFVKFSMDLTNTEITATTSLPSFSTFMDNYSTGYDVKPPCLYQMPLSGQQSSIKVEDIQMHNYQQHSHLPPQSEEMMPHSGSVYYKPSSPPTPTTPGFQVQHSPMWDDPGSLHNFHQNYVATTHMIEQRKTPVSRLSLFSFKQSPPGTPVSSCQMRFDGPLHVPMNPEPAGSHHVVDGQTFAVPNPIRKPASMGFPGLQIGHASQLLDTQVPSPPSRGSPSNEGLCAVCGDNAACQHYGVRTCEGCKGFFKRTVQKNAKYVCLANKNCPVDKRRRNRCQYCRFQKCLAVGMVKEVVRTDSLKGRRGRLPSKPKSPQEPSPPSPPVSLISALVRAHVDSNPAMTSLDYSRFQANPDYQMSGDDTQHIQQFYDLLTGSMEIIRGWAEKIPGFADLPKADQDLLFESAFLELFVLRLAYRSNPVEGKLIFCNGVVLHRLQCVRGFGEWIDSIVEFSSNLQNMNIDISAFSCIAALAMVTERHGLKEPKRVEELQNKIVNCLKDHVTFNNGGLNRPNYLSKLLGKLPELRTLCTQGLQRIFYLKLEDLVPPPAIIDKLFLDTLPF
Background: A reporter such as luciferase makes a cellular process visible.

Series [2] shares this target. The series is described as follows: Modulation of full length human Nurr1 expressed in HEK293T cells co-transfected with luciferase reporter plasmid harboring NBRE response element assessed as decrease in luciferase activity at 1.95 to 125 uM incubated for 18 hrs by luciferase reporter gene assay. As to conditions: filed as modulator, dose 1.95-125 µM. Put shortly:
as §1

Series [3] shares this target. The series is described as follows: Modulation of full length human Nurr1 expressed in PC12 cells co-transfected with luciferase reporter plasmid harboring NBRE response element assessed as decrease in luciferase activity at 1.95 to 125 uM incubated for 18 hrs by luciferase reporter gene assay. As to conditions: PC-12, filed as modulator, dose 1.95-125 µM. Put shortly:
(§2)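 Here PC12 cells (FK-12 medium, 15% horse serum, 2.5% FBS, 37°C, 5% CO2) received full-length Nurr1 (2 μg) without RXRα, plus 3xNBRE- or 3xNurRE-luciferase reporter (6 μg), for 18 h. Cells were replated at 10,000/well for 4 h, then treated with ligand or vehicle in quadruplicate for 18 h. Luciferase luminescence was normalized to vehicle-treated cells. Results are mean ± s.e.m. (n=4) from 2 independent experiments, with one-way ANOVA against vehicle.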

The target is the same in series [4]. The series is described as follows: Modulation of full length human Nurr1 expressed in PC12 cells co-transfected with RXRalpha and luciferase reporter plasmid harboring NBRE response element assessed as decrease in luciferase activity at 1.95 to 125 uM incubated for 18 hrs by luciferase reporter gene assay. Conditions: PC-12, filed as modulator, dose 1.95-125 µM. In outline:
as §1

Series [5] has the same target. In words: Modulation of full length human Nurr1 expressed in HEK293T cells co-transfected with RXRalpha and luciferase reporter plasmid harboring NurRE response element assessed as decrease in luciferase activity at 1.95 to 125 uM incubated for 18 hrs by luciferase reporter gene assay. As to conditions: filed as modulator, dose 1.95-125 µM. Put shortly: as §1
The subject of series [6] is SKNBE2. In words: Modulation of Gal4-fused VP16 expressed in SKNBE(2) cells co-transfected with UAS repoter gene assessed as decrease in luciferase activity at 125 uM incubated for 18 hrs by luciferase reporter gene assay. As to conditions: Human alphaherpesvirus 2, filed as modulator. Put shortly: (§3)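 Cells in 10-cm dishes were transfected with Gal4-VP16 expression plasmid (2 μg) plus 5xUAS-luciferase reporter (2 μg) for 18 h. They were replated at 10,000 cells/well for 4 h, then given ligand or vehicle (water, ethanol or DMSO) in quadruplicate for 18 h. Luciferase was read with Britelite Plus. Fold change is versus vehicle-treated cells, with one-way ANOVA versus vehicle.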

Series [7] has as its target Nuclear receptor subfamily 4 group A member 2 (Homo sapiens) (UniProt P43354). In words: Modulation of full length human Nurr1 expressed in PC12 cells co-transfected with RXRalpha and luciferase reporter plasmid harboring NurRE response element assessed as decrease in luciferase activity at 1.95 to 125 uM incubated for 18 hrs by luciferase reporter gene assay. Conditions: PC-12, filed as modulator, dose 1.95-125 µM. Put shortly: (§4)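 PC12 cells were grown at 37°C and 5% CO2 in […] medium with 15% horse serum and 2.5% FBS. They were transfected with full-length Nurr1 (1 μg) plus full-length RXRα (1 μg) and 3xNBRE- or 3xNurRE-luciferase reporter (6 μg) for 18 h, then replated at 10,000 cells/well for 4 h. Ligand or vehicle (water, ethanol or DMSO) was added in quadruplicate for 18 h. Luminescence was read as fold change over vehicle. Results are mean ± s.e.m., n=4, from 2 independent experiments, analysed by one-way ANOVA against vehicle.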

The target is the same in series [8]. The series is described as follows: Modulation of full length human Nurr1 expressed in PC12 cells co-transfected with RXRalpha and luciferase reporter plasmid harboring NurRE response element assessed as increase in luciferase activity incubated for 18 hrs by luciferase reporter-gene assay. As to conditions: PC-12, filed as modulator. Put shortly:
as §4

Series [9] shares this target. The series is described as follows: Modulation of full length human Nurr1 expressed in SK-N-BE(2) cells co-transfected with luciferase reporter plasmid harboring NBRE response element assessed as increase in luciferase activity at 1.95 to 125 uM incubated for 18 hrs by luciferase reporter gene assay. Conditions: SKNBE2, filed as modulator, dose 1.95-125 µM. In outline: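 Transfection of SK-N-BE(2)-C cells (1:1 EMEM/F12, 10% FBS, 37°C, 5% CO2) used full-length Nurr1 alone (2 μg, no RXRα) with 3xNBRE- or 3xNurRE-luciferase reporter (6 μg) for 18 h. Cells were replated at 10,000/well for 4 h, then exposed to ligand or vehicle in quadruplicate for 18 h. Luminescence was expressed as fold over vehicle, as mean ± s.e.m. (n=4) from 2 independent experiments, one-way ANOVA against vehicle.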

Series [10] shares this target. In words: Modulation of full length human Nurr1 expressed in HEK293T cells co-transfected with luciferase reporter plasmid harboring NurRE response element assessed as decrease in luciferase activity at 1.95 to 125 uM incubated for 18 hrs by luciferase reporter gene assay. Conditions: filed as modulator, dose 1.95-125 µM. Put shortly:
as §1

The test system of series [11] is SKNBE2. The series is described as follows: Modulation of Gal4-fused VP16 expressed in SKNBE(2) cells co-transfected with UAS repoter gene assessed as increase in luciferase activity upto 15 uM incubated for 18 hrs by luciferase reporter gene assay. As to conditions: Human alphaherpesvirus 2, filed as modulator, dose microM <=15, time 18.0 hrs. Put shortly:
as §3

In series [12] the target is Nuclear receptor subfamily 4 group A member 2 (Homo sapiens) (UniProt P43354). The series is described as follows: Modulation of full length human Nurr1 expressed in SK-N-BE(2) cells co-transfected with RXRalpha and luciferase reporter plasmid harboring NBRE response element assessed as increase in luciferase activity at 1.95 to 125 uM incubated for 18 hrs by luciferase reporter gene assay. As to conditions: SKNBE2, filed as modulator, dose 1.95-125 µM. In outline:
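SK-N-BE(2)-C cells were kept in 1:1 EMEM/F12 with 10% FBS at 37°C and 5% CO2. They were cotransfected with full-length Nurr1 (1 μg), full-length RXRα (1 μg) and 3xNBRE- or 3xNurRE-luc reporter (6 μg) for 18 h, replated at 10,000 cells/well for 4 h, and then treated with ligand or vehicle in quadruplicate for 18 h. The readout was luciferase luminescence as fold over vehicle, reported as mean ± s.e.m. (n=4) from 2 independent experiments, one-way ANOVA.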

Series [13] has the same target. The series is described as follows: Modulation of full length human Nurr1 expressed in PC12 cells co-transfected with luciferase reporter plasmid harboring NurRE response element assessed as decrease in luciferase activity at 1.95 to 125 uM incubated for 18 hrs by luciferase reporter gene assay. As to conditions: PC-12, filed as modulator, dose 1.95-125 µM. In outline: as §2

A further series deals with SK-N-BE(2). The series is described as follows: Cytotoxicity against human SKNBE2 cells assessed as reduction in cell viability at 125 uM incubated for 18 hrs by Cell Titer Glo assay. Put shortly: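 Cells seeded at 1.5 million per 10-cm dish. Next day they were replated at 10,000 cells/well and rested 4 h. Ligand or vehicle (water, ethanol or DMSO, by ligand) was added in dose-response format in quadruplicate. After 18 h, viability was read by CellTiter-Glo luminescence. Data are mean ± s.e.m., generally representative of 2 independent experiments. One-way ANOVA versus vehicle.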
(In general: ATP-based viability assays read luminescence as a measure of living cells.)

`CCN(CC)CCCC(C)Nc1ccnc2cc(Cl)ccc12` (centres undefined) [CHLOROQUINE]: the outcome (in series [1]; in [2]; in series [3]; in series [4]; in series [5]; with SKNBE2 [6]) was Active. Besides, the result (in [7]; in [9]; in series [10]; in the series on SKNBE2 [11]; in series [12]; in series [13]) was Active. The Activity result is “Dose-Dependent Effect” in series [8] and “Non-Toxic” with SK-N-BE(2).

Take `CCCCCCCC(=O)c1c(O)cc(O)cc1CC(=O)OCC` [CYTOSPORONE B]: in series [8], the Activity entry was “Dose-Dependent Effect”.

In the case of `CCN(CC)Cc1cc(Nc2ccnc3cc(Cl)ccc23)ccc1O` [AMODIAQUINE], the outcome (in series [1]; in [2]; in series [3]; in series [4]; in series [5]; with SKNBE2 [6]) was Active. Moreover, the outcome (in series [7]; in series [9]; in series [10]; in the series on SKNBE2 [11]; in series [12]; in series [13]) was Active. Further, the Activity result was “Dose-Dependent Effect” in series [8] and “Non-Toxic” with SK-N-BE(2).
